In ChEMBL document CHEMBL4396922, “Identification of new aryl hydrocarbon receptor (AhR) antagonists using a zebrafish model” (Bioorg Med Chem, 2019):
The source made the active and inactive calls. The calls are words filed in the database; no cut-off is given here.

Assays:
[1] = target: T1, Aryl hydrocarbon receptor (Danio rerio, UniProt Q9YGV3); assay: Antagonist activity at aryl hydrocarbon receptor in 30 hrs post fertilized transgenic cyp1a:EGFP zebrafish embryo assessed as receptor transcriptional activity by measuring cyp1A-mediated EGFP expression at 5 uM measured after 48 hrs by fluorescence stereomicroscopic analysis
T1 sequence (Q9YGV3 whole entry): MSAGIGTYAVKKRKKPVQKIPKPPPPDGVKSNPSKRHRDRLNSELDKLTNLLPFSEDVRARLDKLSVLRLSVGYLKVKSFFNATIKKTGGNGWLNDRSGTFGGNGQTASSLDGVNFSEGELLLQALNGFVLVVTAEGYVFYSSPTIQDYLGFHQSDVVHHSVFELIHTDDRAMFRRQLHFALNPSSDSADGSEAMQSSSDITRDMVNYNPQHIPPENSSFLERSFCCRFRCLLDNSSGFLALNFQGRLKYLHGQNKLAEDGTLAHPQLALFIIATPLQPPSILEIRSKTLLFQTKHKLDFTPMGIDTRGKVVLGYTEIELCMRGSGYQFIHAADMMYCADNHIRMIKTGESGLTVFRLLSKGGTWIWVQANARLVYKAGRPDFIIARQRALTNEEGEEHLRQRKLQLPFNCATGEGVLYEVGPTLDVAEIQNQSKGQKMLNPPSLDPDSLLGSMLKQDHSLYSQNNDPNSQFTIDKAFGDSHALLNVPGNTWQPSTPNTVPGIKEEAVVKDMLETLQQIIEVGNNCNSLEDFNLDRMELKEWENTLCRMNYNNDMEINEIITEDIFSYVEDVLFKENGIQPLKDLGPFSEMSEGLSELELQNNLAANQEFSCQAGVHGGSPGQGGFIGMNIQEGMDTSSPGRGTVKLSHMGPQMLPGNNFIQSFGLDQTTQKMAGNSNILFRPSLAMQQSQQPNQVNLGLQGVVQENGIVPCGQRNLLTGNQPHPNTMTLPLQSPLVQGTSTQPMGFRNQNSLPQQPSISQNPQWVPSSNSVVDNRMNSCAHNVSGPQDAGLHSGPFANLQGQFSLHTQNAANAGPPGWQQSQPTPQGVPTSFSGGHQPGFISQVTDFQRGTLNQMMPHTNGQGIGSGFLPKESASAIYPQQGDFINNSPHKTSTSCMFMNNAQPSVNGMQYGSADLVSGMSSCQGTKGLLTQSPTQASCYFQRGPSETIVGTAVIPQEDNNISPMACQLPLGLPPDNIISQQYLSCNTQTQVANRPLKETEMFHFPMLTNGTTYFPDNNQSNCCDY
How it was run: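 Screen format: 30 hpf Tg(cyp1a:nls-egfp) embryos, three per well in 200 µL E3 medium (pH 7.2) with 10 nM TCDD. Each compound was added singly at 5 µM in DMSO. Incubation 48 h, then EGFP scored by fluorescent stereomicroscopy.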

Homo sapiens [2] = organism: Homo sapiens; assay: Ex vivo expansion of human CD34-positive blood stem/progenitor cells assessed as CD34+ cell population incubated for 5 weeks supplemented with fresh medium containing human recombinant thrombopoietin, stem cell factor, FLT-3 ligand and IL-3 by flow cytometry; format: functional
How it was run: (§1)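 Human cord blood CD34⁺ progenitors, 5 x 10⁴ cells in DXF expansion medium with supplement and cytokine mix (TPO, SCF, flt-3 ligand, IL-3), treated with compound at seeding. Cultured 5 weeks at 37°C, 5% CO2, density kept at 5 x 10⁵–2 x 10⁶ cells/ml. Cells stained with anti-CD34-APC plus CD45RA- or Lin-FITC and counted by flow cytometry; vehicle 0.01% DMSO.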

[3] = target: T1, Aryl hydrocarbon receptor; assay: Antagonist activity at zebrafish AhR2 expressed in COS7 cells transfected with ARNT-1c, Cyp1a-firefly luciferase and pRL-TK Renilla luciferase plasmids assessed as inhibition of AhR transcriptional activity administered at 5 hrs post-transfection treated with TCDD at 1 hr post-compound treatment and measured for 10 sec after a 3 sec delay at 18 hrs post-TCDD challenge by dual luciferase reporter …; format: cell-based
Homo sapiens [4] = organism: Homo sapiens; assay: Ex vivo expansion of human CD34-positive blood stem/progenitor cells assessed as increase in CD34+ cell population incubated for 5 weeks supplemented with fresh medium containing human recombinant thrombopoietin, stem cell factor, FLT-3 ligand and IL-3 by flow cytometry relative to control; format: functional; how it was run: as §1
[5] = Toxicity in 30 hrs post fertilized transgenic cyp1a:EGFP zebrafish embryo; format: ADME, Danio rerio; details: in vivo

SMILES	Activity [1]	also measured
COc1ccccc1-c1cc(-c2ccc(OC(C)C)cc2)ncn1	Active	–
Cc1ccccc1/N=N/c1ccc(NC(=O)c2ccnn2C)c(C)c1	–	Activity (Homo sapiens [2]): inactive; IC50 [3]: 98.1 nM
COc1ccccc1C(=O)CC(=O)c1ccc(OC(F)(F)F)cc1	–	Activity (Homo sapiens [2]): inactive
COc1ccccc1C(=O)C(C)(C)C(=O)c1ccc(OC(C)C)cc1	Not Active	–
COc1ccccc1C(=O)/C=C/c1ccc(OC(C)C)cc1	–	fold change (FC) (Homo sapiens [4]): > 4
COc1ccc(C(=O)CC(=O)c2ccc(OC(F)(F)F)cc2)cc1	Not Active	–
COc1ccccc1C(=O)CC(=O)c1ccc(OCc2ccccc2)cc1	Not Active	–
COc1ccc(C(=O)CC(=O)c2ccccc2OC)cc1	Not Active	–
COc1ccccc1C(=O)CC(=O)c1cccc(OC(F)(F)F)c1	Active	–
CC(C)Oc1ccc(C(=O)CC(=O)c2ccccc2OC(F)(F)F)cc1	Not Active	–
COc1ccccc1-c1cc(-c2ccc(OC(F)(F)F)cc2)no1	Not Active	–
COc1cc(O)c(C(=O)CC(=O)c2ccc(OC(C)C)cc2)c(OC)c1	Not Active	–
COc1cccc(OC)c1C(=O)CC(=O)c1ccc(OC(C)C)cc1	Not Active	–
COc1ccccc1-c1cc(-c2ccc(OC(C)C)cc2)no1	Active	–
COc1ccccc1C(=O)CC(=O)c1ccc(OC(C)C)cc1	–	Activity (Homo sapiens [2]): inactive
COc1ccccc1-c1cc(-c2ccc(OC(F)(F)F)cc2)[nH]n1	Not Active	Activity [5]: Toxic
O=C(CC(=O)c1ccc(OC(F)(F)F)cc1)c1ccccc1	Not Active	–
COc1cccc(C(=O)CC(=O)c2ccc(OC(F)(F)F)cc2)c1	Active	–
COc1ccccc1-c1cc(-c2ccc(OC(C)C)cc2)[nH]n1	Not Active	Activity [5]: Toxic
CCOc1ccc(C(=O)CC(=O)c2ccccc2OC)cc1	Active	–
CCOc1ccccc1C(=O)CC(=O)c1ccc(OC(C)C)cc1	–	Activity (Homo sapiens [2]): inactive
COc1ccccc1C(=O)/C=C/c1ccc(OC(F)(F)F)cc1	Not Active	Activity [5]: Toxic
COc1ccccc1C(=O)CC(=O)c1ccc(OCC(C)C)cc1	Not Active	–
COc1ccccc1C(=O)CC(=O)c1ccccc1	Not Active	–
